Series [1] deals with HT-29. The series can be described thus: Phototoxicity against human HT29 cells irradiated with 652 nm diode laser at the rate of 50 J/cm'2 at 2 uM after 24 hrs by XTT assay in presence of 10% heat-inactivated fetal calf serum. In kind it is functional, cell-based. Summed up: (§1)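 HT-29 cells seeded at 2 × 10⁴ cells/well. Loaded 24 h with 2 or 10 μM sensitizer (final; from 2 mM DMSO stock kept dark at 4 °C) in phenol-red-free RPMI 1640 plus 10% FCS. Irradiated at room temperature with a 652 nm diode laser, 100 mW/cm², 50 J/cm². Viability read by XTT absorbance.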
In general terms: Formazan colour is commonly taken as a measure of viable cells.

The subject of series [2] is HT-29. The series can be described thus: Phototoxicity against human HT29 cells irradiated with 652 nm diode laser at the rate of 50 J/cm'2 at 10 uM after 24 hrs by XTT assay in presence of 10% heat-inactivated fetal calf serum. It is filed as functional, cell-based. The essentials: as §1
In series [3] the test system is HT-29. Briefly: Cytotoxicity against human HT29 cells under dark condition at 2 uM after 24 hrs by XTT assay in presence of 10% heat-inactivated fetal calf serum. In kind it is functional, cell-based. The essentials:
(§2)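 HT-29 human colon adenocarcinoma cells seeded at 2 × 10⁴ cells/well. Incubated 24 h with 2 or 10 μM sensitizer (final, diluted from 2 mM DMSO stock) in phenol-red-free RPMI 1640 with 10% FCS. Cells kept without irradiation for dark toxicity. Viability measured by XTT absorbance.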

Series [4] concerns HT-29. The series can be described thus: Cytotoxicity against human HT29 cells under dark condition at 10 uM after 24 hrs by XTT assay in presence of 10% heat-inactivated fetal calf serum. In kind it is functional, cell-based. The essentials: as §2
Series [5] in a line: Chemical stability of the compound. In kind it is physicochemical.

Active and inactive are the calls of the source. The calls are words filed in the database; no cut-off is given here.

Regarding `Oc1cccc(-c2c3nc(c(-c4cccc(O)c4)c4ccc([nH]4)c(-c4cccc(O)c4)c4nc(c(-c5cccc(O)c5)c5ccc2[nH]5)C(O)(c2cc(C(F)(F)F)cc(C(F)(F)F)c2)C4(O)c2cc(C(F)(F)F)cc(C(F)(F)F)c2)C=C3)c1` (stereo not given), the result in the series on HT-29 [1], with HT-29 [3] and in the series on HT-29 [4] was inactive. Also, the result in the series on HT-29 [2] was Active. Also, the Stability result in series [5] is on record as “Stable”.
As to `CCCCCCC1(O)c2nc(c(-c3cccc(O)c3)c3ccc([nH]3)c(-c3cccc(O)c3)c3nc(c(-c4cccc(O)c4)c4ccc([nH]4)c2-c2cccc(O)c2)C=C3)C1(O)CCCCCC` (stereo not given), the outcome in the series with HT-29 [1] and in the series on HT-29 [2] was Active. Moreover, the result in the series on HT-29 [3] and in the series on HT-29 [4] was inactive. Moreover, in series [5], the Stability entry was “Stable”.
Regarding `Oc1cccc(-c2c3nc(c(-c4cccc(O)c4)c4ccc([nH]4)c(-c4cccc(O)c4)c4nc(c(-c5cccc(O)c5)c5ccc2[nH]5)C(O)(C(F)(F)F)C4(O)C(F)(F)F)C=C3)c1` (stereo not given), the result with HT-29 [1] and in the series with HT-29 [2] was Active. For the same compound, the result in the series with HT-29 [3] and in the series with HT-29 [4] was inactive. For the same compound, the Stability result in series [5] is reported as “Stable”.

The values above are taken from ChEMBL document CHEMBL1833946, “Synthesis of β-functionalized temoporfin derivatives for an application in photodynamic therapy” (Bioorg Med Chem Lett, 2011).
